One molecule from paper PMC11825259 (Heliyon, 2024) can be followed below.

Broadly, the Ki is the equilibrium dissociation constant of an inhibitor or competing ligand from its target. Low readings indicate tighter binding, high ones weaker binding.

The target in the experiment is urease (Canavalia ensiformis, UniProt P07374). The experiment can be described thus: In vitro kinetic assay. The class given is biochemical, jack bean. An outline of the steps:
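Jack bean urease was run without and with several concentrations of the test compound, and the data were plotted as Lineweaver–Burk double-reciprocal plots. A secondary replot of Km against inhibitor concentration gave Ki. All data were in triplicate.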

urease, sequence (P07374 whole entry, looked up): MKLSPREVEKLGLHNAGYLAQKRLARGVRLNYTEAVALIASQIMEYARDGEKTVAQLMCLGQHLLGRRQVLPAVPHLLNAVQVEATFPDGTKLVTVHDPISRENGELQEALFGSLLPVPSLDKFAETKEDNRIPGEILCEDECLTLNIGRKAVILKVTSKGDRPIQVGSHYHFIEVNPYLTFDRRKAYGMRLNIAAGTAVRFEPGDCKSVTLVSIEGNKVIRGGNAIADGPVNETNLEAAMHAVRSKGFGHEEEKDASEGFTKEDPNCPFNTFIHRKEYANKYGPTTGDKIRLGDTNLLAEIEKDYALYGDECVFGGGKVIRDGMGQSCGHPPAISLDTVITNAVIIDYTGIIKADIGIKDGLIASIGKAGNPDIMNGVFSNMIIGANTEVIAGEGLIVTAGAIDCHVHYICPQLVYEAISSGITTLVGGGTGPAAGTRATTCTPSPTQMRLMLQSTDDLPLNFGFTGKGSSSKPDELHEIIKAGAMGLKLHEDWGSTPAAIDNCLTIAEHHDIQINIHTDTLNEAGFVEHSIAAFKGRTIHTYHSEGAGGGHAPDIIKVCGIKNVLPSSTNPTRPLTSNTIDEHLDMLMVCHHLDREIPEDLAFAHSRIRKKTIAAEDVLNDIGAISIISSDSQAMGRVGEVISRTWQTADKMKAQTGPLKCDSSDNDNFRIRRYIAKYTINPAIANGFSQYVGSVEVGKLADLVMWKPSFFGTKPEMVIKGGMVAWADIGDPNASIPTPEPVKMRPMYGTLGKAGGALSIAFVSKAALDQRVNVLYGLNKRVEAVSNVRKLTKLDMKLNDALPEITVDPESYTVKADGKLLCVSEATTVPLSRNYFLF

As for `Cc1cc(OCC(=O)N/N=C/c2ccc(OCc3cn(Cc4ccccc4)nn3)cc2)c2c(C)cc(=O)oc2c1` [13a, (E)-N'-(4-((1-Benzyl-1H-1,2,3-triazol-4-yl)methoxy)benzylidene)-2-((4,7-dimethyl-2-oxo-2H-chromen-5-yl)oxy)acetohydrazide], the inhibition constant Ki was 1990 nM. Besides, under “Lineweaver-Burk plot”, the “type of urease inhibition” value is “uncompetitive inhibitor”.
